Measurements reported in ChEMBL document CHEMBL2417527, “Prenylated and geranylated flavonoids increase production of reactive oxygen species in mouse macrophages but inhibit the inflammatory response” (J Nat Prod, 2013).
Activity calls are given as the source filed them. The calls are words filed in the database; no cut-off is given here.

What was measured:
[1] = Antioxidant activity assessed as NADH/phenazine methosulfate generated superoxide anion scavenging after 2 mins by NBT reduction assay; type: functional
Outline: (§1)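 Superoxide was generated by NADH/PMS. Final concentrations were 19 mM phosphate buffer (pH 7.4), compound in DMSO at 12.5–1000 μM, 166 μM NADH, 43.3 μM NBT and 2.7 μM PMS. NBT reduction to diformazan was read as absorbance at 560 nm after 2 min of mixing at room temperature. Five independent experiments were run, each in triplicate.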

J774.A1 [2] = assay: Reduction of ROS production in LPS-stimulated mouse J774A1 cells at 0.25 to 1.25 uM after 30 mins by flow cytometry; type: functional, cell-based
[3] = Antioxidant activity assessed as hydrogen peroxide radical scavenging activity by chemiluminescence method; type: functional
Outline: (§2)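 Lucigenin chemiluminescence was used. Each reaction contained 50 mM Tris-HCl (pH 7.4), compound in DMSO at 125–1000 μM, 800 μM lucigenin and 1% (v/v) H2O2. Luminescence was read at 37 °C immediately after mixing. Five independent experiments were run, each in triplicate.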

J774.A1 [4] = assay: Reduction of ROS production in LPS-stimulated mouse J774A1 cells at 0.25 to 1.25 uM after 24 hrs by flow cytometry; type: functional, cell-based
Outline: (§3)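 Macrophages in serum-free DMEM were pretreated with compound (0.25 or 1.25 μM) for 1 h. E. coli 0111:B4 LPS (1 μg/mL) was then added for 24 h, with DCFH2-DA added 30 min before the end. DCF fluorescence was measured by flow cytometry (ex 488/em 525 nm). Results were compared with cells given vehicle plus LPS.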

J774.A1 [5] = assay: Induction of ROS production in mouse J774A1 cells at 0.25 to 1.25 uM after 30 mins by flow cytometry relative to control; type: functional
Outline: (§4)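 Cells were grown to 80–90% confluence and switched to serum-free DMEM. They were loaded with 10 μM DCFH2-DA for 1 h, and compound (0.25 or 1.25 μM, 0.1% DMSO) was added for the final 30 min. Cells were washed, scraped off in PBS/lidocaine, and DCF was measured by flow cytometry (ex 488/em 525 nm). Results were compared with vehicle-treated cells; mean ± SE of four experiments.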

[6] = Antioxidant activity assessed as hypochlorous acid scavenging activity by fluorescence assay; type: functional
Outline: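 Oxidation of dihydrorhodamine 123 to rhodamine was followed. Final concentrations were 100 mM phosphate buffer (pH 7.4), compound in methanol at 0.625–100 μM, 5 μM DHR and 5 μM HClO. Fluorescence (ex 485, em 528 nm) was read at 37 °C immediately after mixing. Five independent experiments were run, each in triplicate.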

[7] = Antioxidant activity assessed as NADH/phenazine methosulfate generated superoxide anion scavenging at 1 mM after 2 mins by NBT reduction assay; type: functional; outline: as §1
[8] = Antioxidant activity assessed as hydrogen peroxide radical scavenging activity at 1 mM by chemiluminescence method; type: functional; outline: as §2
J774.A1 [9] = assay: Induction of ROS production in LPS-stimulated mouse J774A1 cells at 1.25 uM after 30 mins by flow cytometry relative to control; type: functional
J774.A1 [10] = assay: Induction of ROS production in LPS-stimulated mouse J774A1 cells at 0.25 to 1.25 uM after 24 hrs by flow cytometry; type: functional, cell-based; outline: as §3
J774.A1 [11] = assay: Induction of ROS production in mouse J774A1 cells at 1.25 uM after 24 hrs by flow cytometry relative to control
J774.A1 [12] = assay: Reduction of LPS-induced COX2 expression in mouse J774A1 cells at 1.25 uM pretreated 1 hr before LPS challenge measured after 24 hrs; type: functional, cell-based
Outline: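 Macrophages were pretreated with 1.25 μM compound for 1 h, then stimulated with 1 μg/mL LPS for 24 h. Lysates (40 μg protein) were run on 12% gels and blotted to PVDF. COX-2 was detected with antibody at 1:500 and normalized to β-actin by densitometry. Four independent experiments.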

J774.A1 [13] = assay: Effect on ROS production in LPS-stimulated mouse J774A1 cells at 0.25 to 1.25 uM after 30 mins by flow cytometry; type: functional, cell-based
J774.A1 [14] = assay: Induction of ROS production in mouse J774A1 cells at 1.25 uM after 30 mins by flow cytometry relative to control; type: functional; outline: as §4
J774.A1 [15] = assay: Induction of ROS production in mouse J774A1 cells at 0.25 uM after 30 mins by flow cytometry relative to control; type: functional; outline: as §4

| SMILES | IC50 [1] | Activity (J774.A1 [2]) | IC50 [3] | Activity (J774.A1 [4]) | fold change (FC) (J774.A1 [5]) | IC50 [6] | Activity [7] | Activity [8] | fold change (FC) (J774.A1 [9]) | Activity (J774.A1 [10]) | fold change (FC) (J774.A1 [11]) | Activity (J774.A1 [12]) | Activity (J774.A1 [13]) | fold change (FC) (J774.A1 [14]) | fold change (FC) (J774.A1 [15]) |
| --- | --- | --- | --- | --- | --- | --- | --- | --- | --- | --- | --- | --- | --- | --- | --- |
| CC(C)=CCc1c2c(c3occ(-c4ccc(O)c(O)c4)c(=O)c3c1O)C=CC(C)(C)O2 [POMIFERIN] | 73.3 µM | Active | 899 µM | Active | 0.95 | 9.1 µM | – | – | – | – | – | – | – | – | – |
| CC(C)=CCc1c2c(c3occ(-c4ccc(O)cc4)c(=O)c3c1O)C=CC(C)(C)O2 [OSAJIN] | > 1000 µM | – | > 1000 µM | – | 0.95 | 31 µM | 39% | 17% | 1.59 | Active | – | – | – | – | – |
| CC(C)=CCC/C(C)=C/Cc1c(O)cc2c(c1O)C(=O)C[C@@H](c1ccc(O)c(O)c1)O2 [NYMPHAEOL A] | 41.2 µM | – | 554 µM | – | 0.95 | 2.3 µM | – | – | – | – | 0.79 | Active | inactive | – | – |
| CC(C)=CCc1c(-c2ccc(O)cc2O)oc2cc3c(c(O)c2c1=O)C=CC(C)(C)O3 [CUDRAFLAVONE B] | 219 µM | – | 641 µM | – | – | 1.8 µM | – | – | 1.71 | Active | 2 | inactive | – | 3.12 | 2.13 |
